What was measured:
Assay type in all cases: functional, Mus musculus
L1210 [1] = assay: Percentage of L1210 cells killed was determined in L1210 Inoculated mice at a dose of 22 mg/kg after a single treatment
Method in brief: (§1)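 BDF1 female mice (~18 g) inoculated ip on day 0 with 1 × 10⁶ L1210 leukemia cells. Single ip bolus 24 h later, prepared just before use and given in 0.01 mL/g body weight (mg/kg dose = 10 × solubility in mg/mL; water, or Me₂SO if insoluble). Six mice per group. Percent of viable leukemia cells killed estimated from inoculum size versus life span data.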

L1210 [2] = assay: Post inoculation lifespan was determined in L1210 Inoculated mice at a dose of 22 mg/Kg after a single treatment
Method in brief: (§2)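 BDF1 female mice (~18 g) received 1 × 10⁶ L1210 cells ip on day 0, then one ip bolus at 24 h in 0.01 mL/g (dose = 10 × solubility in mg/mL; water, or Me₂SO if insoluble). Controls got 0.9% NaCl. Six mice per treatment group. %T/C = mean life span of treated / mean life span of controls × 100. Deaths assigned to leukemia or toxicity from timing and necropsy.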

L1210 [3] = assay: Percentage of L1210 cells killed was determined in L1210 Inoculated mice at a dose of 173 mg/kg after a single treatment; method in brief: as §1
L1210 [4] = assay: Post inoculation lifespan was determined in L1210 Inoculated mice at a dose of 173 mg/Kg after a single treatment; method in brief: as §2
L1210 [5] = assay: Percentage of L1210 cells killed was determined in L1210 Inoculated mice at a dose of 104 mg/kg after a single treatment; method in brief: as §1
L1210 [6] = assay: Post inoculation lifespan was determined in L1210 Inoculated mice at a dose of 104 mg/Kg; method in brief: as §2
L1210 [7] = assay: Percentage of L1210 cells killed was determined in L1210 Inoculated mice at a dose of 37 mg/kg after a single treatment; method in brief: as §1
L1210 [8] = assay: Post inoculation lifespan was determined in L1210 Inoculated mice at a dose of 37 mg/Kg after a single treatment; method in brief: as §2
L1210 [9] = assay: Percentage of L1210 cells killed was determined in L1210 Inoculated mice at a dose of 62 mg/kg after a single treatment; method in brief: as §1
L1210 [10] = assay: Post inoculation lifespan was determined in L1210 Inoculated mice at a dose of 62 mg/Kg; method in brief: as §2
L1210 [11] = assay: Percentage of L1210 cells killed was determined in L1210 Inoculated mice at a dose of 480 mg/kg after a single treatment; method in brief: as §1
L1210 [12] = assay: Post inoculation lifespan was determined in L1210 Inoculated mice at a dose of 480 mg/Kg after a single treatment; method in brief: as §2
L1210 [13] = assay: Percentage of L1210 cells killed was determined in L1210 Inoculated mice at a dose of 13 mg/kg after a single treatment; method in brief: as §1
L1210 [14] = assay: Post inoculation lifespan was determined in L1210 Inoculated mice at a dose of 13 mg/Kg after a single treatment; method in brief: as §2
L1210 [15] = assay: Post inoculation lifespan was determined in L1210 Inoculated mice at a dose of 62 mg/Kg after a single treatment; method in brief: as §2
L1210 [16] = assay: Post inoculation lifespan was determined in L1210 Inoculated mice at a dose of 104 mg/Kg after a single treatment; method in brief: as §2
L1210 [17] = assay: Percentage of L1210 cells killed was determined in L1210 Inoculated mice at a dose of 8.1 mg/kg after a single treatment; method in brief: as §1
L1210 [18] = assay: Post inoculation lifespan was determined in L1210 Inoculated mice at a dose of 8.1 mg/Kg after a single treatment; method in brief: as §2

CC(=O)OC[C@H]1O[C@@H](n2cnc3c([S+](N)[O-])nc(N)nc32)[C@H](OC(C)=O)[C@@H]1OC(C)=O (stereo partly specified)
Activity (L1210 [1]): 0%
T/C (L1210 [2]): 99%

NS(=O)(=O)c1ncnc2c1ncn2[C@@H]1O[C@H](CO)[C@@H](O)[C@H]1O
Activity (L1210 [3]): 98.36%
T/C (L1210 [4]): 147%

NS(=O)(=O)c1[nH]cnc2ncnc1-2
Activity (L1210 [5]): 95.48%
T/C (L1210 [6]): 134%

Nc1nc(S(N)(=O)=O)c2[nH]cnc2n1
Activity (L1210 [1]): 20.78%
T/C (L1210 [2]): 103%

Nc1nc([S+](N)[O-])c2[nH]cnc2n1 (stereo unspecified)
Activity (L1210 [1]): 67.94%
T/C (L1210 [2]): 113%

NSc1[nH]c(N)nc2ncnc1-2
Activity (L1210 [7]): 99.04%
T/C (L1210 [8]): 159%

O=S(=O)(F)c1[nH]cnc2ncnc1-2
Activity (L1210 [9]): 73.54%
T/C (L1210 [10]): 115%

NSc1ncnc2c1ncn2C1O[C@H](CO)[C@@H](O)[C@H]1O (stereo partly specified)
Activity (L1210 [11]): 97.82%
T/C (L1210 [12]): 149%

C[C@H]1OC(n2cnc3c(SN)nc(N)nc32)[C@H](O)[C@@H]1O (stereo partly specified)
Activity (L1210 [13]): 95.9%
T/C (L1210 [14]): 136%

Nc1nc(S(N)(=O)=O)c2ncn(C3O[C@H](CO)[C@@H](O)[C@H]3O)c2n1 (stereo partly specified)
Activity (L1210 [9]): 92.4%
T/C (L1210 [15]): 128%

NSc1nc(N)nc2c1ncn2C1O[C@H](CO)[C@@H](O)[C@H]1O (stereo partly specified)
Activity (L1210 [1]): 99.84%
T/C (L1210 [2]): 170%

C[C@H]1OC(n2cnc3c(S(N)(=O)=O)nc(N)nc32)[C@H](O)[C@@H]1O (stereo partly specified)
Activity (L1210 [11]): 94.38%
T/C (L1210 [12]): 130%

C[C@H]1OC(n2cnc3c(S)nc(N)nc32)[C@H](O)[C@@H]1O (stereo partly specified)
Activity (L1210 [7]): 99.82%
T/C (L1210 [8]): 169%

Nc1nc([S+](N)[O-])c2ncn(C3O[C@H](CO)[C@@H](O)[C@H]3O)c2n1 (stereo partly specified)
Activity (L1210 [3]): 99.8%
T/C (L1210 [4]): 167%

N[S+]([O-])c1ncnc2c1ncn2C1O[C@H](CO)[C@@H](O)[C@H]1O (stereo partly specified)
Activity (L1210 [9]): 70.87%
T/C (L1210 [15]): 114%

C[C@H]1OC(n2cnc3c([S+](N)[O-])nc(N)nc32)[C@H](O)[C@@H]1O (stereo partly specified)
Activity (L1210 [5]): 99.87%
T/C (L1210 [16]): 172%

Nc1nc(=S)c2ncn([C@@H]3O[C@H](CO)[C@@H](O)[C@H]3O)c2[nH]1 [THIOGUANOSINE]
Activity (L1210 [17]): 98.41%
T/C (L1210 [18]): 147%

OC[C@H]1O[C@@H](n2cnc3c(S)ncnc32)[C@H](O)[C@@H]1O [THIOINOSINE]
Activity (L1210 [3]): 98.36%
T/C (L1210 [4]): 150%
